The list is not random: actives were taken first. Their share in the collection is about 3.6%.
VIM-2 inh: inhibitors of Pseudomonas aeruginosa VIM-2 metallo-beta-lactamase; 290,000 tested, 0.89% active; purified VIM-2, nitrocefin hydrolysis, epi-absorbance fluorescence; inhibition, % at 5.6 µM;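 active = inhibition above the mean of all tested compounds plus 3 SD, cutoff set per screening run, cut at about 7.5% in these data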;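 note: red hydrolysis product quenches plate fluorescence so inhibitors raise well fluorescence; 0% = enzyme with DMSO and 100% = DMSO without enzyme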
PAFAH1B2 FP inh: blocks human PAF acetylhydrolase 1b catalytic subunit 2; P68402; inhibition, % at 3.39 µM; recombinant PAFAH1B2, FP-rhodamine activity probe, fluorescence polarization; 340,000 tested, 1.2% active; AID 492953;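 active = inhibition above the mean of all tested compounds plus 3 SD, cut at about 24% in these data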;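 note: 0% = enzyme with DMSO and 100% = wells lacking PAFAH1B2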
IMP-1 inh: blocks Pseudomonas aeruginosa IMP-1 metallo-beta-lactamase; purified IMP-1, nitrocefin hydrolysis, epi-absorbance fluorescence; inhibition, % at 5.6 µM; 290,000 tested, 0.45% active; AID 1556;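 active = inhibition above the mean plus 3 SD of all compounds in the same screening run, cut at about 4.5% in these data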;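 note: 0% = IMP-1 with DMSO and 100% = DMSO wells lacking enzyme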
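system = purified recombinant IMP-1 beta-lactamase | amount = 0.2 nM IMP-1, as dispensed | medium = HEPES buffer pH 7.1 with ZnSO4 and Brij 35 | times = 25 °C, 15 min preincubation, 25 min reaction | detection = plate fluorescence quenching by hydrolysis product, ex 480/em 530 nm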
pPAFAH inh: inhibitors of human plasma PAF acetylhydrolase (pPAFAH). recombinant pPAFAH, FP-rhodamine probe fluorescence polarization. inhibition, % at 3.39 µM. 330,000 tested, 1.5% active;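 active = inhibition above the mean inhibition across the screen plus 3 SD, cut at about 25% in these data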;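 note: inhibitors block binding of the rhodamine activity-based probe so polarization drops; 0% = enzyme with DMSO and 100% = wells lacking pPAFAH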
Target sequence (Q13093 whole entry, looked up): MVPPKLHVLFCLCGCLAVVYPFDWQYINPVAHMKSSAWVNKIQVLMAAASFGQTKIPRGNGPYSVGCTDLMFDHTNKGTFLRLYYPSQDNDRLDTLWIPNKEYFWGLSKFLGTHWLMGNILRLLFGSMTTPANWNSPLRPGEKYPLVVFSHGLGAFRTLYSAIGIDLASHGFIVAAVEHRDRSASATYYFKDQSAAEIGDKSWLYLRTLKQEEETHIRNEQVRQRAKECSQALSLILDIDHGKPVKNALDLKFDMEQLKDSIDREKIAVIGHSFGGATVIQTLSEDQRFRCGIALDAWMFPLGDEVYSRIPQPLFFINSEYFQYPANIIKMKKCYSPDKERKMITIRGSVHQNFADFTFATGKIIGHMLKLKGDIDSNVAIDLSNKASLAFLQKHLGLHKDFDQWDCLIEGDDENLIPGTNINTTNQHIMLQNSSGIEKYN
PAFAH1B3 FP inh: blocks human PAF acetylhydrolase 1B catalytic subunit 3; inhibition, % at 3.39 µM; AID 492972; 340,000 tested, 0.28% active; recombinant PAFAH1B3, FP-rhodamine probe, fluorescence polarization;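 active = inhibition above the screen-wide average of all tested compounds plus 3 SD, cut at about 25% in these data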;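 note: 0% = enzyme with DMSO only and 100% = wells lacking PAFAH1B3 protein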
Target sequence (Q15102 whole entry, looked up): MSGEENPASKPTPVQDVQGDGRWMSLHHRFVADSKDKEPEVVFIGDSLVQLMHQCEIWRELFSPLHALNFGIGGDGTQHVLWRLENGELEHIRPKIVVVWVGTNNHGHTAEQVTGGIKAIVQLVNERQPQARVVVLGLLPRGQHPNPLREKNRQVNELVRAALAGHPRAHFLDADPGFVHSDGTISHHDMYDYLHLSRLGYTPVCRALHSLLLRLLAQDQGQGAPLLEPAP
PAFAH2 inh: inhibitors of human PAFAH2. recombinant PAFAH2, FP-rhodamine activity probe, fluorescence polarization. inhibition, % at 3.39 µM. 340,000 tested, 0.99% active;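 active = inhibition above the mean over all tested compounds plus 3 SD, cut at about 30% in these data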;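 note: inhibitors block probe labeling of enzyme so polarization drops; 0% = enzyme with DMSO and 100% = wells lacking PAFAH2 protein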
Active calls of the source: *; . = no result shown.

SMILES | VIM-2 inh | PAFAH1B2 FP inh | IMP-1 inh | pPAFAH inh | PAFAH1B3 FP inh | PAFAH2 inh
Cc1cc(S(=O)(=O)/N=C(\N)c2ccc(C(N)=O)cc2)cc(C)c1F | -4.0 | 3.7 | -1.7 | 1.0 | 6.8 | -7.4
O=C(COC(=O)c1ccco1)NCc1ccc2c(c1)OCO2 | -2.9 | 2.2 | -2.7 | -1.7 | -0.6 | 13.6
COc1ccc(-c2cc(C3CC3)nc(N)c2C#N)cc1 | 8.8* | 3.5 | -1.3 | 10.7 | 0.7 | 1.3
CN(Cc1ccccc1)C(=O)COC(=O)CNS(=O)(=O)c1ccc2ccccc2c1 | . | 3.7 | . | 16.2 | 2.2 | 1.4
OC(Cc1ccnc2ccccc12)C(Cl)(Cl)Cl (configuration not stated) | . | 1.2 | . | . | -0.5 | -5.0
Cc1nc(N2CCN(S(=O)(=O)c3ccccc3)CC2)c2c3c(sc2n1)CC(C)CC3 (configuration not stated) | -0.6 | 6.0 | -0.6 | . | -2.1 | -3.5
CC1(OC(=O)c2ccco2)C(=O)C=C2C=C(C3CC3)OC=C2C1=O (configuration not stated) | . | 8.8 | . | 27.9* | 3.3 | 12.2
CC(=O)NNC(=O)c1sc(=S)n2c1[nH]c(=O)c1sccc12 | 23.1* | 5.8 | -1.2 | 33.4* | 16.6 | 20.3
O=c1[nH]c(S)c(/C=C2\C=Nc3ccccc32)s1 | -2.6 | . | -4.2 | 24.6* | . | .
N#CCC(=O)NNC(=S)NC(=O)C(c1ccccc1)c1ccccc1 | -4.0 | 29.0* | -4.7 | 10.2 | 8.0 | -3.9
N#Cc1c(SCC(=O)Nc2ccc(Cl)cc2Cl)sc2c(O)cc(=O)[nH]c12 | -1.8 | 1.4 | -0.3 | 30.1* | 8.3 | 10.2
CCCCc1ccc(NC(=O)CN2NS(=O)(=O)c3ccccc3C2=O)cc1 | -0.1 | 10.8 | 5.5* | 2.5 | 10.1 | -17.3
COc1ccc(Nc2nccc3c2ncn3C)cc1 | . | 1.5 | . | -1.1 | 1.6 | 0.4
COc1cccc(C(=O)Nc2ccc3nc(N4CCN(c5ncccn5)CC4)cc(C)c3c2)c1OC | -3.3 | . | -1.5 | 82.0* | . | .
NC(=O)C1CCCN(C(=O)c2ccc(Cl)c(S(=O)(=O)N3CCc4ccccc43)c2)C1 (configuration not stated) | . | -1.0 | . | . | 0.9 | 0.8
CCCc1cc(=O)oc2c3c(c4c(c12)OC(C)(C)C=C4)OC(C)C(C)C3O (configuration not stated) | -1.5 | 4.0 | -2.3 | 30.6* | -3.6 | 11.6
O=C(COC(=O)CC12CC3CC(CC(C3)C1)C2)Nc1ncc(Cl)cc1Cl | -4.6 | 13.2 | -4.8 | 26.7* | -4.1 | 20.2
O=C(c1cc(S(=O)(=O)N2CCN(c3ccccc3)CC2)ccc1Cl)N1CCCCCCC1 | . | 6.2 | . | 31.5* | 0.1 | -0.5
COCC(=O)Nc1ncc(S(=O)(=O)c2ccc([N+](=O)[O-])cc2)s1 | -0.9 | 27.9* | -2.7 | 3.2 | 10.2 | 6.2
O=C1C2C3C=CC(O3)C2C(=O)N1N=Cc1ccc2c(c1)OCO2 (configuration not stated) | . | 6.0 | . | . | 1.9 | 1.0
NS(=O)(=O)c1ccc(CCNC(=O)c2ccc[nH]c2=S)cc1 | -3.1 | 3.0 | -5.0 | 2.5 | 0.3 | -5.0
Cc1cc(S(=O)(=O)Nc2nc(CN3CCOCC3)nc3sc4c(c23)CCC4)ccc1F | . | 0.7 | . | 10.6 | 5.7 | 2.2
Nc1ncnc2c1ncn2[C@@H]1O[C@H](CNCC#Cc2ccccc2)[C@@H](O)[C@H]1O | . | 3.4 | . | 3.9 | 8.4 | -3.6
O=C1NC(=Nc2ccccc2)SC1Cc1cccc(Cl)c1Cl (configuration not stated) | -4.1 | 1.5 | -2.4 | 29.1* | 1.4 | 0.1
O=C(NCc1n[nH]c(=O)c2ccccc12)C1CC(=O)N(c2ccc(Cl)cc2)C1 (configuration not stated) | . | 3.7 | . | -0.1 | 8.2 | 6.8
SMILES | VIM-2 inh | PAFAH1B2 FP inh | IMP-1 inh | pPAFAH inh | PAFAH1B3 FP inh | PAFAH2 inh
O=C1C2C3C=CC(C3)C2C(=O)N1c1cccc2cccnc12 (configuration not stated) | -1.8 | -2.0 | -2.5 | 10.6 | -2.5 | 3.5
CCOC(=O)c1c(NC(C)=O)sc2c(OCC(O)CN(CC)CC)c(Br)ccc12 (configuration not stated) | 9.3* | 0.7 | -2.5 | -1.8 | 2.7 | -5.0
CC(CS(=O)(=O)c1ccc2c(c1)NC(=O)CS2)C(=O)NCc1ccccc1Cl (configuration not stated) | -2.9 | 2.2 | 9.2* | 14.0 | -4.2 | 8.7
CN1CCC(N(C)C(=O)c2ccc(Cl)c(S(=O)(=O)Nc3cc(Cl)ccc3Cl)c2)CC1 | . | -2.3 | . | 0.9 | 0.1 | 14.1
CCC(C)c1ccccc1NC(=O)COC(=O)c1ccc(N2CCCC2)c([N+](=O)[O-])c1 (configuration not stated) | -1.2 | -2.4 | -1.7 | 30.1* | 4.1 | 78.6*
Cc1nc2ccc(F)cc2cc1C(=O)NCc1ccco1 | -1.4 | 10.0 | -1.1 | 1.2 | -1.7 | 10.2
Cc1ccc2nc(Cl)c3cc(C(=O)N(CCN(C)C)Cc4ccco4)sc3c2c1 | 8.3* | 1.5 | 1.6 | 3.7 | 7.8 | 0.1
O=C1OC(c2cccs2)=N/C1=C\c1ccc(-c2cccc(Cl)c2)o1 | 0.5 | 1.6 | -0.4 | 29.7* | -0.5 | 5.3
CCOc1ccc(N(CC(=O)Nc2c(C)n(C)n(-c3ccccc3)c2=O)S(=O)(=O)c2ccc(F)cc2)cc1 | -1.1 | 5.3 | -2.7 | . | -1.3 | -11.0
CC(C)(C)[C@@H]1COC(=O)[C@H](Cc2ccc(F)cc2)C/C=C\C[C@@H](CC(=O)NCCO)C(=O)N1 | . | 31.9* | . | 2.5 | 3.6 | -0.3
COc1ccccc1OCC(=O)N1CCCC(Nc2ccc(F)c(F)c2)C1 (configuration not stated) | -3.4 | 2.1 | -2.9 | 6.3 | 11.5 | 8.6
O=C(O)c1cccnc1SC1CC(=O)N(c2ccccc2)C1=O (configuration not stated) | -0.6 | 7.6 | 5.2* | 1.2 | 0.8 | 0.4
CCOc1ccccc1C(=O)Nc1ccc2nc(N3CCN(c4ncccn4)CC3)cc(C)c2c1 | -3.2 | . | -2.7 | 9.5 | . | .
O=C(C1CC(=O)N(c2ccc3c(c2)OCCO3)C1)N1CCN(S(=O)(=O)c2cccc(F)c2)CC1 (configuration not stated) | . | 4.0 | . | . | 7.4 | 15.3
CCOc1cccc(CNc2ccc(O)cc2)c1OCc1ccc(Cl)cc1 | -2.0 | 3.0 | -3.3 | 32.6* | 7.9 | 7.6
CCCc1cc(NCC2CCCO2)n2c(nc3ccccc32)c1C#N (configuration not stated) | 8.7* | 1.0 | -0.5 | 3.7 | 5.8 | 0.7
CCCc1nc2sc(C(=O)OCC)c(N)c2c2c1COC(C)(C)C2 | -0.7 | -3.9 | 6.2* | 2.8 | 2.4 | -4.5
C/C(=N/NS(=O)(=O)c1ccc(Cl)cc1)c1cccc(NC(=O)c2ccncc2)c1 | -3.0 | 4.2 | -3.0 | -4.6 | 0.7 | 0.5
O=C1/C(=C\c2ccco2)SC(=S)N1c1ccc(O)cc1 | 4.0 | -0.7 | 3.5 | 33.8* | 2.4 | -5.6
O=S(c1ccccc1)C(c1ccccc1)c1ccccc1 (configuration not stated) | . | 24.2* | . | . | 13.3 | 4.5
O=C(c1ccc(COc2ccc(Br)cc2)o1)N1N=C(C(F)F)CC1(O)C(F)F (configuration not stated) | -4.3 | 28.9* | -2.5 | 10.4 | -2.0 | -1.6

Assay outcomes: PubChem BioAssay, The Scripps Research Institute Molecular Screening Center
